# Assay results gathered from unrelated publications.
# Compare with care: the assays were run in different laboratories.
# Organism: Trypanosoma cruzi
# Observed: parasite growth
# Notes: intracellular, amastigote
SMILES,assay,system,setting,endpoint,value
COC(=O)c1ccc(NCc2cncn2Cc2ccccc2Cl)cc1-c1ccccc1,,mouse Fibroblast,,EC50,0.1 to 1 µM
c1ccc(C2CCN(c3nc(-c4ccco4)nc4ccccc34)C2)nc1 (stereo not shown),imaging,U2OS,,IC50,50 µM
COC(=O)c1ccc(NCc2cncn2Cc2ccccc2[N+](=O)[O-])cc1-c1ccccc1,,mouse Fibroblast,,EC50,0.1 to 1 µM
O=C(N[C@@H](Cc1ccccc1)C(=O)c1cn(COCc2ccccc2)nn1)[C@H](Cc1ccccc1)NC(=O)N1CCOCC1,,TULAHUEN,,IC50,32.2 µM
Cc1ccc2nc(-c3ccc(F)c(F)c3)c(CN3CCC(Cc4ccccc4)CC3)n2c1,,TULAHUEN,6 days,EC90,4.7 µM
O=C(N[C@@H](Cc1ccccc1)C(=O)c1nccs1)[C@H](Cc1ccccc1)NC(=O)N1CCOCC1,,TULAHUEN,,IC50,31.7 µM
COc1ccc(Nc2nc(-c3ccncc3)nc3ccccc23)cc1,imaging,U2OS,,IC50,24.5 µM
O=C(Cn1ccnc1[N+](=O)[O-])NCc1ccccc1,,TULAHUEN,6 days,EC90,1.64 µM
O=C(N[C@H](Cc1c[nH]c2ccccc12)C(=O)Nc1ccncc1)c1ccc(-c2cc(F)ccc2F)cc1F,imaging,C2C12,72 h,EC50,0.0013 µM
COc1ccc(Nc2nc(-c3ccco3)nc3ccccc23)cc1,imaging,U2OS,,IC50,11.4 µM
